From ChEMBL document CHEMBL1122803, “Folate antagonists. 22. Antimalarial and antibacterial effects of 2,4-diamino-6-quinazolinesulfonamides” (1984) come the findings set out here.

In this assay the test system is Plasmodium berghei. Put plainly: Antimalarial activity as survivor numbers at day 60 for drug-sensitive Plasmodium berghei infected mice (Mus musculus) after 72 hr. The assay is classed as functional. The essentials: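 Normal drug-sensitive P. berghei infection in mice. A single subcutaneous dose was given 72 h postinfection, dissolved or suspended in sesame or peanut oil. Groups were five animals (ten where indicated). Mice alive at 60 days postinfection were counted as "cured", without subinoculation confirmation. Toxic deaths on days 2–5 were recorded separately.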

With `Nc1nc(N)c2cc(S(=O)(=O)c3ccc4ccccc4c3)ccc2n1`, the survivors at day 60 was found to be 5.
